Source: paper PMC12738293 (Oncogene, 2025)
No end group written: not given here.

Tests used:
Gemin4 [1] = experiment: Co-IP, XLH-36/Gemin4; format: binding; details: endogenous interaction, Fig. 5E
Gemin4 [2] = experiment: yeast two-hybrid assay; format: binding; details: DDO medium SD/Trp-/Leu-, TDO medium SD/Trp-/Leu-/HIS-
Gemin4 [3] = experiment: Immunofluorescence co-staining XLH-36/Gemin4; format: cell-based; details: MDA-MB-231 cells, confocal immunofluorescence
How it was run: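 Cells fixed 15 min at RT in β-galactosidase staining fixative, permeabilised with Triton X-100 for 15 min, blocked in 5% BSA for 30 min at RT. Primary antibody overnight at 4 °C, then secondary antibodies 2 h at RT in the dark. DAPI counterstain 10 min in the dark; imaged by fluorescence microscopy. PBS washes between steps.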

Human Gemin4 protein = biological target: T1, Human Gemin4 protein (Homo sapiens, UniProt P57678); experiment: MicroScale thermophoresis; format: binding
T1 sequence (P57678 1-1058): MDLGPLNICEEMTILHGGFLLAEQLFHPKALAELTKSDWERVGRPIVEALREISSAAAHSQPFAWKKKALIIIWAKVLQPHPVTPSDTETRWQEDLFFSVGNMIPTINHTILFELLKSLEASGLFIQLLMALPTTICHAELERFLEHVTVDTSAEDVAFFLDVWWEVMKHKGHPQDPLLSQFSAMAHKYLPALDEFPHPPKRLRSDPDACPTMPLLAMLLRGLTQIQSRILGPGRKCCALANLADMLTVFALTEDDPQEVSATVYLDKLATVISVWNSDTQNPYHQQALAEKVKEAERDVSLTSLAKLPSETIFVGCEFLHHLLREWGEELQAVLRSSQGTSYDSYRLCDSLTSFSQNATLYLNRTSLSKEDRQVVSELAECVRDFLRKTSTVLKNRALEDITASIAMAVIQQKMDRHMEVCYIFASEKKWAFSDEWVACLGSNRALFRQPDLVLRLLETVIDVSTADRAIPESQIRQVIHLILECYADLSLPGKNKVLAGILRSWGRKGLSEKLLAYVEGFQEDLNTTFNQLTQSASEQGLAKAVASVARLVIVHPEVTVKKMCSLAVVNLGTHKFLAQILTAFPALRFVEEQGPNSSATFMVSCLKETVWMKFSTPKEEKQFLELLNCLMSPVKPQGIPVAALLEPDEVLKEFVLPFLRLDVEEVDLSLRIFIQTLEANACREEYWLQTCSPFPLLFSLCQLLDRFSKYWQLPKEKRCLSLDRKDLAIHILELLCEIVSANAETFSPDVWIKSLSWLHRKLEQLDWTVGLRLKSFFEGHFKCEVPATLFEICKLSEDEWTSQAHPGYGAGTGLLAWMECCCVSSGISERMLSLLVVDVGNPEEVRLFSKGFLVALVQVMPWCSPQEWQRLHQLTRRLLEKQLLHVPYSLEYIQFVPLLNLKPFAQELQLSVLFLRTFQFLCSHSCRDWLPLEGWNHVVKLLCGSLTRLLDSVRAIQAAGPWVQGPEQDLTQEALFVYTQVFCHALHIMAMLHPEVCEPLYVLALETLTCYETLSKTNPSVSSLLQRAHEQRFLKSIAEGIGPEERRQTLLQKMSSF
How it was run: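 Human Gemin4 expressed in HEK293 cells and labelled with Cy5 through cysteine sulfhydryl groups. Binding of the test peptide to the labelled protein was measured by microscale thermophoresis, and affinity was derived with the instrument's affinity analysis tool.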

“MRQGPSTEVPGRAPRPRGPAASRADPSLRPEGGQDP [XLH-36]” was tested. Which “interaction with Gemin4” value (Gemin4 [1]) did it give?
The value was “only Gemin4 was confirmed to interact with XLH-36”.

What about the “direct interaction with Gemin4” value (Gemin4 [2]) of the same sequence?
The value was “supported the direct interaction between XLH-36 and Gemin4”.

What about the “IF interaction with Gemin4” value (Gemin4 [3]) of the same sequence?
Its value is “XLH-36 indeed interacted with Gemin4”.

What about the Kd (Human Gemin4 protein) of the same sequence?
The Kd was 4.76 µM.
